Experimental data as given in ChEMBL document CHEMBL4411305, “5-Aminothiophene-2,4-dicarboxamide analogues as hepatitis B virus capsid assembly effectors” (Eur J Med Chem, 2019).
Calls of active or inactive are those of the source. How the calls were made is not given here.

Experiments:
[1] = tested on: HepG2; assay: Cytotoxicity against human HepG2 cells assessed as reduction in cell viability incubated for 2 days prior to compound washout followed by compound redosing and measured after 2 days by XTT assay; type: cell-based; conditions: hepg2, 48 h
[2] = tested on: Hepatitis B virus; assay: Binding affinity to HBV dimeric capsid protein C150 mutant expressed in Escherichia coli BL21 (DE3) at 20 uM by Sypro orange staining based RT-PCR analysis
[3] = tested on: Hepatitis B virus; assay: Antiviral activity against HBV infected in human HepAD38 cells assessed as reduction in total DNA production incubated for 2 days prior to compound washout followed by compound redosing and measured after 2 days by dot-blot analysis; type: functional, organism-based
How it was run: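 HepAD38 cells seeded at 3 × 10^4/well in tetracycline medium; next day washed twice with PBS and given tet-free complete medium with 2-fold serial dilutions, 1% final DMSO, replaced with fresh compound medium after 2 days. After 2 more days cells lysed (NP-40), DNA alkali-denatured, dot-blotted, probed with DIG-labelled HBV probe; chemiluminescence densitometry, variable-slope fit; mean ± SD of ≥2 experiments.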

Row | Structure (SMILES) | CC50 [1] [µM] | Activity [2] | EC50 [3] [µM]
1 | Cc1c(C(=O)Nc2ccc(Cl)c(C(F)(F)F)c2)sc(N)c1C(N)=O | 72 | Active | 
2 | Cc1c(C(=O)Nc2ccccc2)sc(NC(=O)c2csc([N+](=O)[O-])c2)c1C(N)=O | > 100 | Active | 
3 | Cc1c(C(=O)Nc2ccccc2)sc(N)c1C(=O)NCc1ccc(C(F)(F)F)cc1 |  | Active | > 10
4 | Cc1ccc(NC(=O)c2sc(N)c(C(N)=O)c2C)cc1 |  | inactive | > 10
5 | Cc1c(C(=O)Nc2ccc(F)cc2)sc(N)c1C(N)=O | > 100 | Active | 
6 | Cc1c(C(=O)Nc2ccccc2)sc(-n2cnnn2)c1C(N)=O |  | inactive | 
7 | Cc1c(C(=O)Nc2ccc(F)c(F)c2)sc(N)c1C(=O)Nc1ccc(F)c(F)c1 | 17 | Active | 
8 | Cc1nc(=O)c2c(C)c(C(=O)Nc3ccccc3)sc2[nH]1 |  | inactive | 
9 | Cc1c(C(=O)Nc2ccccc2)sc2[nH]c(-c3ccc(F)c(F)c3)nc(=O)c12 |  | inactive | 
10 | Cc1c(C(=O)Nc2cc(F)c(F)c(Cl)c2)sc(N)c1C#N |  | inactive | 
11 | Cc1c(C(=O)Nc2ccc(F)c(F)c2)sc(N)c1C(=O)Nc1ccccc1 | 26 | Active | 
12 | Cc1ccc(C(=O)Nc2sc(C(=O)Nc3ccccc3)c(C)c2C(N)=O)s1 | > 100 | Active | 
13 | Cc1cc(NC(=O)c2c(N)sc(C(=O)Nc3ccccc3)c2C)ccc1F | 40 | Active | 
14 | Cc1c(C(=O)Nc2ccccc2)sc2[nH]c(Cc3ccccc3)nc(=O)c12 |  | inactive | 
15 | COc1ccc(CNC(=O)c2c(N)sc(C(=O)Nc3ccccc3)c2C)cc1 |  | Active | > 10
16 | NC(=O)c1c(N)sc2c1CCN(C(=O)c1ccccc1)C2 |  | inactive | 
17 | Cc1c(C(=O)Nc2ccccc2)sc(N)c1C(=O)Nc1ccccc1 | > 100 | Active | 
18 | NC(=O)c1c(N)sc2c1CCCC2 |  | inactive | 

Row | Structure (SMILES) | CC50 [1] [µM] | Activity [2] | EC50 [3] [µM]
19 | CCOC(=O)c1c(N)sc(C(=O)Nc2ccc(F)c(C)c2)c1C | > 100 | Active | 
20 | Cc1c(C(=O)Nc2ccccc2)sc(N)c1C(=O)NC(C)C |  | inactive | > 10
21 | Cc1c(C(=O)Nc2ccc(C#N)cc2)sc(N)c1C(N)=O |  | inactive | 
22 | Cc1c(C(=O)Nc2ccccc2)sc(NC(=O)c2cn[nH]c2)c1C(N)=O | > 100 | Active | 
23 | Cc1c(C(=O)Nc2ccccc2)sc(NC(=O)c2ccsc2)c1C(N)=O | > 100 | Active | 
24 | Cc1c(C(=O)Nc2ccc(F)c(C(F)(F)F)c2)sc(N)c1C(N)=O | > 100 | Active | 
25 | Cc1c(C(=O)Nc2cc(F)c(F)c(Cl)c2)sc(N)c1C(N)=O | 72 | Active | 
26 | Cc1cc(NC(=O)c2sc(N)c(C#N)c2C)ccc1F | 96 | Active | 
27 | Cc1c(C(=O)Nc2ccccc2)sc(NC(=O)c2cc(Cl)cc(Cl)c2)c1C(N)=O | 49.5 | Active | 
28 | Cc1c(C(=O)Nc2ccccc2)sc2[nH]c(CS(=O)(=O)c3ccccc3)nc(=O)c12 |  | inactive | 
29 | Cc1c(C(=O)Nc2ccccc2)sc(NC(=O)c2ccc(S(C)(=O)=O)cc2)c1C(N)=O | > 100 | Active | 
30 | Cc1c(C(=O)Nc2ccccc2)sc(N)c1C(=O)Nc1ccc(F)c(F)c1 | 40 | Active | 
31 | NC(=O)c1c(N)sc2c1CCCN2C(=O)c1ccccc1 |  | inactive | 
32 | Cc1c(C(=O)Nc2ccccc2)sc(NC(=O)c2nccs2)c1C(N)=O | > 100 | Active | 
33 | Cc1c(C(=O)Nc2ccccc2)sc(N)c1C#N |  | inactive | 
34 | Cc1c(C(=O)Nc2ccccc2)sc(NC(=O)N2CCOCC2)c1C(N)=O |  | inactive | 
35 | Cc1c(C(=O)Nc2ccc(C(F)(F)F)cc2)sc(N)c1C(N)=O |  | inactive | 
36 | Cc1cc(NC(=O)c2sc(N)c(C(=O)Nc3ccc(F)c(C)c3)c2C)ccc1F |  | inactive | 
